Hits are enriched below; roughly 2.9% of the tested compounds scored in any of these assays.
HIV Env fusion: inhibitors of HIV Env-mediated cell fusion | HeLa-JRFL Env/CEM21 cell fusion, luciferase | inhibition, % at 12.3 µM | 360,000 tested, 1.1% active;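 active = mean replicate inhibition score of at least 50 and every replicate individually at or above 50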;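 also: 0% = plate neutral controls and 100% = maraviroc near 300 nM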
dFosB activator: activators of mouse delta FosB homodimer. 340,000 tested, 0.99% active. AID 493131. purified delta FosB, TAMRA-CDK5 oligo fluorescence polarization; percent of positive-control signal above neutral wells. activation, % at 25 µM;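 active = mean activation above about 17%, with every replicate also reaching it, limit read from the data, passing the limit was not always enough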
Target sequence (P13346 whole entry, looked up): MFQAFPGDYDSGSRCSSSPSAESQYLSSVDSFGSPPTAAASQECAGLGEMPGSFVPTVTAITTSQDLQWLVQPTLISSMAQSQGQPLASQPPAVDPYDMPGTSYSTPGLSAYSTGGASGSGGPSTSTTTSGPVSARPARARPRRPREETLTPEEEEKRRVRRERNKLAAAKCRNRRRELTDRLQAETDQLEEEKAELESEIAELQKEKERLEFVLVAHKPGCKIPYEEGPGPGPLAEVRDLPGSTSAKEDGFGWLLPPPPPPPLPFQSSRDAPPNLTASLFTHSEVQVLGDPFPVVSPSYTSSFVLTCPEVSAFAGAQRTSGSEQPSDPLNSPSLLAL
INS-1E GSIS act: primary screen for activators of insulin secretion dependent on glucose, INS-1E cells, GLuc reporter luminescence; INS-1E GLuc reporter insulin secretion, 2-3 h; activation, % at 16.6 µM; 370,000 tested, 0.61% active;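 active = lowest replicate activation of at least 40%, so every replicate reaches that level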;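 also: 0% = median of neutral control wells and 100% = median of IBMX positive control wells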
Cneo AK release: causes C. neoformans cell lysis | adenylate kinase release luminescence, 4 h; normalised: neutral wells 0, clomiphene wells 100 | lysis activity, % at 15 µM | 360,000 tested, 0.2% active | AID 651654;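 active = mean lysis activity across replicates of at least 80%, whatever share of replicates individually reach that level; inactive = mean lysis activity below 80%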
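Test system: log-phase Cryptococcus neoformans yeast cells. Input: 5 × 10^6 yeast cells/mL. Medium: fresh YPD growth medium. Doses: single dose. Incubation: static 4 h at 37 °C with compound, 1 h detection. Measured by: luminescent adenylate kinase detection reagent. Read-out: signal increase indicating cell lysis. Benchmarks: Clomiphene.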
PAX8 inh HTS: inhibitors of PAX8 transcriptional activity in RMG-I cells | inhibition, % at 12.6 µM | RMG-I TPO-luciferase reporter, SteadyGlo, 24 h | 360,000 tested, 1.2% active;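 active = mean replicate inhibition at least 60% with every replicate also reaching 60%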;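 also: luciferase light reporting Pax8 driven TPO promoter activity; plate controls were median of neutral control wells for no effect and mitoxantrone controls for full effect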
CDK5 inh: inhibitors of human CDK5/p35 kinase | inhibition, % at 10 µM | Recombinant CDK5/p35, ADP-Glo luminescence, 60 min | Q00535+Q15078 | 330,000 tested, 0.01% active | AID 488839;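 active = highest replicate inhibition of at least 50% and at least 75% of replicates reaching 50%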;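 also: plate controls were DMSO neutral control for no effect and GW8510 at 10 µM for full effect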
An asterisk follows results filed as active; x = not tested or not shown; ! = not active in a repeat; [ ] = dose if it differs, or a comment.

SMILES	HIV Env fusion	dFosB activator	INS-1E GSIS act	Cneo AK release	PAX8 inh HTS	CDK5 inh
COc1cc2sc3cc(NCC[C@@H]4CCCN4C)ccc3c(=O)c2cc1OC	-155	30*	3	1	-125	5
O=c1c2ccccc2n(Cc2ccc(Cl)cc2)c(=O)n1Cc1ccco1	x	-10	x	-3	x	-1
O=C(Cc1ccccn1)N[C@@H]1CC[C@@H](CCn2cc(-c3ccccc3)nn2)O[C@H]1CO	12[16.7 µM]	x	9	3	99*	x
C[C@@H]1CN([C@H](C)CO)C(=O)c2cc(NC(=O)C3CC3)ccc2O[C@@H]1CN(C)S(=O)(=O)c1cccs1	-36[16.7 µM]	x	5	-1	19	x
CC(C)OP(=O)(c1ccc(N(C)C)cc1)C(Nc1ccccc1)c1ccccc1 (stereo not given)	85*	-8	-19	x	2	0
CC(=O)N(C)C[C@@H]1Oc2cc(Br)ccc2S(=O)(=O)N([C@@H](C)CO)C[C@@H]1C	1[16.7 µM]	x	15	49	x	x
Cc1cccc(S(=O)(=O)N2CC[C@@H]3[C@H]2c2cc(C4=CCCCC4)ccc2N[C@@H]3CO)c1	x	x	3	-18	91*	x
CO[C@@H]1CN(C)C(=O)c2cc(NC(=O)NC(C)C)ccc2OC[C@H](C)N(CCC(F)(F)F)C[C@@H]1C	-5[16.7 µM]	x	3	1	-6	x
COc1ccc(COC[C@]23NC(=S)N(C(=O)c4ccccc4)[C@H](c4ccccc4O2)[C@H]3CO[Si](C)(C)C(C)(C)C)cc1	12[16.7 µM]	x	x	-4	6	x
CN(C)CC(=O)Nc1ccc2c(c1)[C@H]1C[C@H](CC(=O)NCc3ccc(-c4ccccc4)cc3)O[C@H](CO)[C@H]1O2	-1[16.7 µM]	x	-12	13	19	x
COc1cccc(C(=O)Nc2nnc(-c3ccccc3)s2)c1	-29	-6	14	-7	-225	-3
CCOc1ccc(CCNC(=O)/C=C/c2ccco2)cc1OCC	16	-6	18	-2	-4	0
COc1ccc(/C=C2/C(=O)OCc3cc(OC)c(OC)cc32)cc1	47	3	113*	x	17	0
c1cc2c3c(cccc3c1)NC1(CCCCC1)N2	x	40*	-14	-1	x	2
O=C1N[C@@H](c2ccccc2)COCc2cn(nn2)CC[C@@H]1Cc1ccccc1	7[16.7 µM]	x	28	1	-15	x
CN(Cc1ccccc1)N=Nc1nc[nH]c1C(N)=O	-1	x	12	0	87*	x
C[C@H]1CN([C@@H](C)CO)S(=O)(=O)c2ccc(-c3cccnc3)cc2O[C@@H]1CN(C)Cc1cncnc1	3[16.7 µM]	x	0	-5	x	x
COc1ccc(-c2sc3ccc(OC)cc3c2C#Cc2cncn2C)cc1	-6	-7	13	1	65*	-2
O=C(CCN1C(=O)/C(=C/c2ccccc2Cl)SC1=S)NNC(=O)c1ccccc1O	4	37*	-8	0	-7	2
C[C@@H]1CCCCO[C@@H](CN(C)Cc2ccc(Cl)c(Cl)c2)[C@@H](C)CN([C@@H](C)CO)C(=O)c2cc(NC(=O)Nc3ccc(F)cc3)ccc2O1	2[16.7 µM]	x	3	-6	57	x
COC(=O)c1ccc2c(=O)[nH]c(CSc3nc(C)cs3)nc2c1	-15	-19	-20	1	-39	2
COc1ccc(CCC(=O)OCC(=O)Nc2ccc3[nH]c(=O)[nH]c3c2)cc1	3	2	45*	x	0	1
O=C(C[C@@H]1CC[C@H]2[C@@H](COC[C@@H](O)CN2S(=O)(=O)c2ccccc2Cl)O1)NCc1ccccc1Cl	x	x	-10	-2	-3	x
C[C@@H]1CN([C@H](C)CO)C(=O)c2cc(NS(=O)(=O)c3ccc(Cl)cc3)ccc2O[C@@H](C)CCCCO[C@@H]1CN(C)C(=O)C1CCCCC1	-53[16.7 µM]	x	-7	3	64*	x
CC(C)NC(=O)N(C)C[C@H]1Oc2ccc(NC(=O)c3ccncc3)cc2CC(=O)N([C@@H](C)CO)C[C@H]1C	x	x	18	0	-3	x
N=c1c2c(n(Cc3ccc(Br)cc3)c3c1CCC3)CCCC2	70*	-5	-32	x	78*	0
CNC[C@H]1OCCCC[C@@H](C)Oc2ccc(NC(=O)Cc3ccccc3)cc2C(=O)N([C@H](C)CO)C[C@H]1C	20[16.7 µM]	x	2	1	-10	x
